{
  "source": "ChEMBL document CHEMBL3352678",
  "about": "“Synthesis and acetylcholinesterase inhibitory activity of Mannich base derivatives flavokawain B” (Bioorg Med Chem Lett, 2014)",
  "key": {"Acetylcholinesterase [1]": {"biological_target": "T1, Acetylcholinesterase (Rattus norvegicus, UniProt P37136)", "T1 sequence (P37136 whole entry)": "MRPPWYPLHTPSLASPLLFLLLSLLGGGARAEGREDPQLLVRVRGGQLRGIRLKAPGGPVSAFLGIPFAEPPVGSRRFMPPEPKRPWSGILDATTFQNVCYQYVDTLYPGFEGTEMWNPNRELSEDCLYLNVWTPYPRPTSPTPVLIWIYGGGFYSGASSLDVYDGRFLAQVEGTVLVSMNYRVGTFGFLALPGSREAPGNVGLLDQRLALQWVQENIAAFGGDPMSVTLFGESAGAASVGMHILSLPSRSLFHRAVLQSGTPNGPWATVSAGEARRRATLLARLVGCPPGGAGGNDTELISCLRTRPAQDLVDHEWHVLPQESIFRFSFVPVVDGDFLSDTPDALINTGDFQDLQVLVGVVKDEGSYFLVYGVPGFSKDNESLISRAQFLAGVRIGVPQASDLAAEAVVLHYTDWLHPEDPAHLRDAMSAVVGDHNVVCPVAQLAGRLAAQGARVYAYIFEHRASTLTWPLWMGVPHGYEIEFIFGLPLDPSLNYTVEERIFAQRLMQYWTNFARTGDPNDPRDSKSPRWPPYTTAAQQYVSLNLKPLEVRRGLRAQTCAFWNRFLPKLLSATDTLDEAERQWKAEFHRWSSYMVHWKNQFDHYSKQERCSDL", "test": "Inhibition of Sprague-Dawley rat brain AChE using acetylthiocholin iodide as substrate preincubated for 25 mins by Ellman's/UV-vis spectroscopy analysis", "method_in_brief": "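Modified Ellman's method. Inhibition ratio was calculated from absorbance of the AChE-catalysed reaction product. IC50 was taken as the concentration causing 50% loss of enzyme activity.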"}, "[2]": {"test": "Octanol-buffer partition coefficient, log p of the compound at pH 7.4 for 24 hrs by shake flask method", "format": "physicochemical", "method_in_brief": "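Partitioning between n-octanol and buffer at pH 7.4 by the classical shake-flask method. Compound in each phase quantified by reverse-phase HPLC. log P calculated from the phase distribution.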"}, "Acetylcholinesterase [3]": {"biological_target": "T1, Acetylcholinesterase", "test": "Inhibition of Sprague-Dawley rat brain AChE using acetylthiocholin iodide as substrate by Michaelis-Menten equation", "method_in_brief": "(§1)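 Kinetic analysis: Km and vmax were determined at several inhibitor concentrations. Ki for the free enzyme came from a linear replot of slope against inhibitor concentration. Ki′ for the enzyme–substrate complex came from a linear replot of intercept against inhibitor concentration.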"}, "Acetylcholinesterase [4]": {"biological_target": "T1, Acetylcholinesterase", "test": "Inhibition of Sprague-Dawley rat brain AChE by Michaelis-Menten equation", "method_in_brief": "as §1"}},
  "data": [
    {"smiles": "COc1cc(OC)c(C(=O)/C=C/c2ccccc2)c(O)c1CN(C)C", "values": [
      {"measurement": "IC50", "setting": "Acetylcholinesterase [1]", "value": 18.8, "unit": "µM"},
      {"measurement": "logD at 24 h", "setting": "[2]", "value": 1.61}
    ]},
    {"smiles": "CCN(CC)Cc1c(OC)cc(OC)c(C(=O)/C=C/c2ccccc2)c1O", "values": [
      {"measurement": "IC50", "setting": "Acetylcholinesterase [1]", "value": 15.1, "unit": "µM"},
      {"measurement": "logD at 24 h", "setting": "[2]", "value": 1.69}
    ]},
    {"smiles": "CCCN(CCC)Cc1c(OC)cc(OC)c(C(=O)/C=C/c2ccccc2)c1O", "values": [
      {"measurement": "IC50", "setting": "Acetylcholinesterase [1]", "value": 54.8, "unit": "µM"},
      {"measurement": "logD at 24 h", "setting": "[2]", "value": 1.77}
    ]},
    {"smiles": "COc1cc(OC)c(C(=O)/C=C/c2ccccc2)c(O)c1CN1CCCC1", "values": [
      {"measurement": "IC50", "setting": "Acetylcholinesterase [1]", "value": 16.1, "unit": "µM"},
      {"measurement": "logD at 24 h", "setting": "[2]", "value": 1.74}
    ]},
    {"smiles": "COc1cc(OC)c(C(=O)/C=C/c2ccccc2)c(O)c1CN1CCCCC1", "values": [
      {"measurement": "IC50", "setting": "Acetylcholinesterase [1]", "value": 4.15, "unit": "µM"},
      {"measurement": "Ki", "setting": "Acetylcholinesterase [3]", "value": 4.58, "unit": "µM"},
      {"measurement": "logD at 24 h", "setting": "[2]", "value": 1.75},
      {"measurement": "Ki", "setting": "Acetylcholinesterase [4]", "value": 2.75, "unit": "µM"}
    ]},
    {"smiles": "COc1cc(OC)c(C(=O)/C=C/c2ccccc2)c(O)c1CN1CCOCC1", "values": [
      {"measurement": "IC50", "setting": "Acetylcholinesterase [1]", "value": 265, "unit": "µM"},
      {"measurement": "logD at 24 h", "setting": "[2]", "value": 1.63}
    ]},
    {"smiles": "COc1cc(OC)c(C(=O)/C=C/c2ccccc2)c(O)c1CN1CCN(C)CC1", "values": [
      {"measurement": "IC50", "setting": "Acetylcholinesterase [1]", "value": 12.4, "unit": "µM"},
      {"measurement": "logD at 24 h", "setting": "[2]", "value": 1.58}
    ]}
  ]
}
